TRPC4 potent = allosteric potentiators of mouse TRPC4 channel. 310,000 tested, 0.42% active. B-score at 10 µM. Q9QUQ5. AID 2227. HEK293 TRPC4beta/mu-opioid, DAMGO EC20, Fluo-4 Ca2+ flux; stronger effect = higher value;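 active = B-score of calcium response area above 5 SD of library B-scores, with initial fluorescence ratio within 5 SD of library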
Target sequence (Q9QUQ5 whole entry, looked up): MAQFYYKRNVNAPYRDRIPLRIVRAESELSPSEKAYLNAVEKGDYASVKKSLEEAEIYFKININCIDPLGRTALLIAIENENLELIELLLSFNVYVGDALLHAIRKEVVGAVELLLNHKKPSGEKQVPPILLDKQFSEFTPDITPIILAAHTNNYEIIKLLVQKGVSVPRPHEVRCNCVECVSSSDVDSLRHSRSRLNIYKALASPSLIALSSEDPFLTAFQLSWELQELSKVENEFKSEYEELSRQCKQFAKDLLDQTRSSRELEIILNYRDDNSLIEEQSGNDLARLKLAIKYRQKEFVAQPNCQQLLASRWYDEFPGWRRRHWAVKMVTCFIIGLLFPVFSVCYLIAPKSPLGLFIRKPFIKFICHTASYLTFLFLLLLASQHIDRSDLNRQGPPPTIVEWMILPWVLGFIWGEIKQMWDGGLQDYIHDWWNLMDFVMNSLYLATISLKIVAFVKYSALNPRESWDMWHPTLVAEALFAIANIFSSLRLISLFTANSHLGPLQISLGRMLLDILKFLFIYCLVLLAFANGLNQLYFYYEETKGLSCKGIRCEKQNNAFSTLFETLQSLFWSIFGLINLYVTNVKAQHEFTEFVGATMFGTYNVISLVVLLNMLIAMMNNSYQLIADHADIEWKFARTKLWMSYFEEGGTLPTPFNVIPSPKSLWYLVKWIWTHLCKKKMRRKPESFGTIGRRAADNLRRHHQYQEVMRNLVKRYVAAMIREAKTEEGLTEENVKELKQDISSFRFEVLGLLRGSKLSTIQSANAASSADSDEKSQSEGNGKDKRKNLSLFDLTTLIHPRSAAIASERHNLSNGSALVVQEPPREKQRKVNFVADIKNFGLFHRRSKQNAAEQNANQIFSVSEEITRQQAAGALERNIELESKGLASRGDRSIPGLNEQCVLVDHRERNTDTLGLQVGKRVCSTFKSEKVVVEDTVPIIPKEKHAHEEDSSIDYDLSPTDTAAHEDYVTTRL
TRPC6 inh = blocks the mouse TRPC6 cation channel | 310,000 tested, 1.1% active | B-score at 10 µM | Q61143 | HEK293-TRPC6, membrane potential dye, ACh-evoked depolarization; stronger effect = lower value;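 active = B-score under library mean minus 3 SD, initial fluorescence not abnormally high, positive integrated signal ratio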;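 also: B-score derived from integrated fluorescence ratio over the kinetic read; more negative B-score means stronger inhibition of depolarization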
TRPC4 agonist = TRPC4 (mouse) channel activation; 310,000 tested, 0.49% active; Q9QUQ5; HEK293 TRPC4beta/mu-opioid, Fluo4 calcium fluorescence; stronger effect = higher value; B-score at 10 µM;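 active = B-score above 5 SD of library B-scores, and initial fluorescence ratio not above library mean plus 5 SD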;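 also: positive B-score marks a calcium rise read as TRPC4 activation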
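Assay system: HEK293 stable line with TRPC4beta plus mu-opioid receptor. Times: dye 45 min RT, read 110 s. Measured by: kinetic Fluo4 calcium fluorescence. Measure: B score of integrated ratio. Controls: assay buffer as low control, maximal DAMGO as high control.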
TRPC4 block = TRPC4 (mouse) channel inhibition. HEK293 TRPC4beta/mu-opioid, DAMGO-evoked Fluo4 calcium flux; stronger effect = lower value. B-score at 10 µM. AID 2247. Q9QUQ5. 300,000 tested, 0.39% active;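 active = B-score over 3 SD under the library average, no early fluorescence shift, positive overall ratio signal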
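Assay system: HEK293 cells with stable TRPC4beta plus mu-opioid receptor expression. Dosing: single dose. Measured by: Fluo4 Ca2+ flux fluorescence. Also added: DAMGO in two steps, submaximal then maximal. Read-out: B score from integrated Fluo4 fluorescence ratio.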
TRPC6 activator = activators of mouse TRPC6 channel; Q61143; HEK293-TRPC6 membrane potential dye fluorescence; stronger effect = higher value; B-score at 10 µM; 310,000 tested, 0.13% active; AID 2550;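 active = B-score of the integrated fluorescence ratio above library mean plus 3 SD, and starting fluorescence ratio within library mean plus 5 SD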;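 also: higher score means more depolarization so channel activation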
TRPC4 spec 2 = second selectivity test of TRPC6 inhibitors: effect on mouse TRPC4; shares compounds with TRPC6 inh; HEK293 TRPC4/MOR, membrane potential dye fluorescence; channel activated by saturating DAMGO dose; inhibition, % at 10 µM; 920 tested, 42% active;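 active = compounds whose fluorescence signal differed from control wells by over 3 SD, either direction, in both duplicate plates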
TRPC4 spec = tests whether TRPC6 inhibitors also affect mouse TRPC4; 920 tested, 61% active; shares compounds with TRPC6 inh; activity change, negative = inhibition, % at 10 µM; HEK293 TRPC4/mu-opioid, membrane potential fluorescence;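 active = rise or fall in signal beyond 3 SD of buffer-only wells in both replicate plates, either sign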;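 also: integrated kinetic ratio of fluorescence range over baseline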
HEK293 MPD ctr 2-1 = second counter-screen for TRPC6 inhibitors: parental HEK293 cells; shares compounds with TRPC6 inh; parental HEK293 membrane potential dye fluorescence; maximal acetylcholine challenge after compound addition; 920 tested, 31% active; signal change vs control, % at 10 µM;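 active = membrane potential signal moving either way by over 3 SD of the maximum-effect control, in both duplicate plates, meaning non-specific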
HEK293 MPD ctr-1 = counter-screen for TRPC6 inhibitors: effect in parental HEK293 cells. shares compounds with TRPC6 inh. parental HEK293 membrane potential dye fluorescence. membrane potential signal change, % at 10 µM. 920 tested, 60% active. AID 2780;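 active = membrane potential signal shifting up or down by more than 3 SD of buffer-only wells, on both duplicate plates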
HEK293 MPD ctr-2 = counter-screen for TRPC6 modulators: effect in parental HEK293 cells. shares compounds with TRPC6 inh. membrane potential signal change, % at 10 µM. membrane potential dye fluorescence. 2,400 tested, 51% active. AID 488924;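 active = membrane potential signal moves up or down beyond 5 SD from buffer-only wells, on both duplicate plates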
HEK293 MPD ctr 2-2 = second check of TRPC6 modulator effects in parental HEK293 cells; shares compounds with TRPC6 inh; membrane potential dye fluorescence; after compound, maximal acetylcholine stimulation; inhibition, % at 10 µM; 2,400 tested, 14% active; AID 488926;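 active = membrane potential signal drops by more than 5 SD from the mean control signal, in both duplicate plates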
TRPC4/MOR mod = selectivity of TRPC6 modulators against mouse TRPC4. HEK293 TRPC4/mu-opioid, membrane potential fluorescence. 2,400 tested, 69% active. shares compounds with TRPC6 inh. AID 488927. percent change from control (negative = decrease, positive = increase), % at 10 µM;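 active = membrane potential signal moved up or down beyond 5 SD of buffer control wells, in both duplicate plates, actives on both sides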
TRPC4 ctr inh 2 = second selectivity test of TRPC6 modulators against mouse TRPC4; HEK293 TRPC4/mu-opioid, membrane potential dye fluorescence; stimulated with maximal-effect DAMGO; 2,400 tested, 55% active; inhibition, % at 10 µM; shares compounds with TRPC6 inh;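 active = drop in membrane potential signal beyond 5 SD of the control wells in both duplicate plates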;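 also: TRPC4 counter screen for TRPC6 hits run under conditions tuned for TRPC6 not TRPC4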
TRPC6 inh conf = confirmation of mouse TRPC6 inhibitors. inhibition, % at 10 µM. HEK293-TRPC6, membrane potential dye, ACh-evoked depolarization. shares compounds with TRPC6 inh. 3,300 tested, 43% active;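 active = fluorescence ratio falls more than 5 SD below the full-stimulation control mean, in both duplicate runs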;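 also: integrated fluorescence ratio of peak minus minimum over baseline after agonist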
TRPC6 act conf = mouse TRPC6 activator confirmation; HEK293-TRPC6 membrane potential dye fluorescence, FDSS; AID 488961; shares compounds with TRPC6 inh; activation, % at 10 µM; 2,800 tested, 11% active;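 active = ratio signal rise beyond 5 SD above unstimulated control wells' mean, seen in both duplicate runs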
Of the large screens only hits and unclear results are named; the others gave an inactive call (follow-up assays come after a bar, where shown). Most compounds without a hit are left out; they make up all but 2.3% or so of the library.

N=c1c2c(-c3ccccc3)c(-c3ccccc3)n(Cc3ccco3)c2ncn1CCO	TRPC6 inh -6.6 | HEK293 MPD ctr-2 123% | HEK293 MPD ctr 2-2 inactive | TRPC4/MOR mod 16% | TRPC4 ctr inh 2 80% | TRPC6 inh conf 43%
CCN(C(=O)c1cnc(NC(C)C)cc1C(F)(F)F)c1ccc(Cl)cc1Cl	TRPC4 block -6
Cc1ccc2nc(NCc3ccccc3)[nH]c2c1	TRPC6 inh -6.53, TRPC4 block -5 | HEK293 MPD ctr-2 inactive | HEK293 MPD ctr 2-2 inactive | TRPC4/MOR mod inactive | TRPC4 ctr inh 2 97.5% | TRPC6 inh conf 49.0% | TRPC6 act conf inactive
COc1ccc(C(=O)c2coc3ccc(O)c(CN4CCCCC4)c23)cc1	TRPC6 inh -8.8 | TRPC4 spec 2 40% | TRPC4 spec inactive | HEK293 MPD ctr 2-1 inactive | HEK293 MPD ctr-1 1.5% | TRPC6 inh conf inactive | TRPC6 act conf inactive
Cc1cc(C)n2[nH]c(=O)c(N=Nc3ccccc3)c2n1	TRPC6 inh -7.42 | TRPC4 spec 2 inactive | TRPC4 spec -24.3% | HEK293 MPD ctr 2-1 inactive | HEK293 MPD ctr-1 -388.0% | TRPC6 inh conf inactive | TRPC6 act conf inactive
CC(=O)c1ccc(Nc2nc(=O)c3cccnc3s2)cc1	TRPC6 inh -5.8 | HEK293 MPD ctr-2 -176% | HEK293 MPD ctr 2-2 inactive | TRPC4/MOR mod -33% | TRPC4 ctr inh 2 inactive | TRPC6 inh conf inactive | TRPC6 act conf inactive
COc1ccc(OCC(O)CNS(=O)(=O)c2ccc(C)cc2)cc1 (stereo not drawn)	none
COc1ccccc1C(=O)N1CCN(CCNC(=O)C(=O)Nc2ccc(Br)c(C)c2)CC1	none
Cc1ccc(Nc2nc(N)c3ccccc3n2)cc1Cl	TRPC6 inh -6.5 | HEK293 MPD ctr-2 -128% | HEK293 MPD ctr 2-2 83% | TRPC4/MOR mod -35% | TRPC4 ctr inh 2 79% | TRPC6 inh conf 75% | TRPC6 act conf inactive
Cc1ccc([N+](=O)[O-])cc1NC(=O)CSc1nncn1-c1ccccn1	none
Cn1c(O)c(/C=N/NC(=O)c2cc3ccccc3cc2O)c2ccccc21	TRPC4 potent 33, TRPC4 agonist 105, TRPC6 activator 44 | HEK293 MPD ctr-2 active | HEK293 MPD ctr 2-2 inactive | TRPC4/MOR mod 298% | TRPC4 ctr inh 2 inactive | TRPC6 inh conf inactive | TRPC6 act conf 256%
CCN(CC)c1ccc(S(=O)(=O)N2CCOCC2)cc1NC(=O)CSc1nnc(N)s1	none
O=C(CCC(=O)N1CCN(Cc2ccccc2)CC1)Nc1nnc(C2CCCCC2)s1	none
Cc1cc(C)n2[nH]c(=O)c(N=Nc3cccc(Cl)c3)c2n1	TRPC6 inh -7.5 | HEK293 MPD ctr-2 -198.5% | HEK293 MPD ctr 2-2 65.0% | TRPC4/MOR mod -28.0% | TRPC4 ctr inh 2 37.0% | TRPC6 inh conf 46.5% | TRPC6 act conf inactive
Cc1cccc(NC(=S)NC2CC3CCCC(C2)N3CC(C)C)c1 (stereo not drawn)	none
O=[N+]([O-])c1ccc(N2CCOCC2)nc1	none
O=[N+]([O-])c1cccc(-c2c[n+]3c(n2-c2ccccc2)SCC3)c1	TRPC6 inh -5.2 | HEK293 MPD ctr-2 inactive | HEK293 MPD ctr 2-2 inactive | TRPC4/MOR mod inactive | TRPC4 ctr inh 2 34.0% | TRPC6 inh conf 47.0% | TRPC6 act conf inactive
Cc1ccccc1Nc1nc(N)c2ccccc2n1	TRPC6 inh -6.8 | TRPC4 spec 2 32% | TRPC4 spec -26% | HEK293 MPD ctr 2-1 36% | HEK293 MPD ctr-1 -330% | TRPC6 inh conf 70% | TRPC6 act conf inactive
CN(C)c1nc(N/N=C/c2c[nH]c3ccccc23)nc(N2CCOCC2)n1	none
COC(c1ccccc1)c1nnc(CCC(=O)N(C)Cc2cccc(-n3cccn3)c2)o1 (stereo not drawn)	TRPC6 activator 15.6 | HEK293 MPD ctr-2 inactive | HEK293 MPD ctr 2-2 inactive | TRPC4/MOR mod 8.5% | TRPC4 ctr inh 2 inactive | TRPC6 inh conf inactive | TRPC6 act conf inactive
CCC1(C)Cc2c(sc3[nH]c(=S)[nH]c(=S)c23)CO1 (stereo not drawn)	TRPC6 inh -8.9 | TRPC4 spec 2 inactive | TRPC4 spec inactive | HEK293 MPD ctr 2-1 inactive | HEK293 MPD ctr-1 inactive | TRPC6 inh conf inactive | TRPC6 act conf inactive
Cc1[nH]c2ccccc2c1CN1CCN(c2ccccn2)CC1	none
O=c1cc(-c2ccccc2)[nH]n1-c1ccc([N+](=O)[O-])cc1	TRPC6 inh -7.88 | TRPC4 spec 2 inactive | TRPC4 spec 11.8% | HEK293 MPD ctr 2-1 inactive | HEK293 MPD ctr-1 5.7% | TRPC6 inh conf 66.5% | TRPC6 act conf inactive
CC(C)(C)c1nnc(NC(=O)Cc2ccccc2[N+](=O)[O-])s1	TRPC6 inh -6.36 | HEK293 MPD ctr-2 inactive | HEK293 MPD ctr 2-2 inactive | TRPC4/MOR mod inactive | TRPC4 ctr inh 2 inactive | TRPC6 inh conf inactive | TRPC6 act conf inactive
Nc1nc(Nc2ccccc2)nc2ccccc12	TRPC6 inh -22 | HEK293 MPD ctr-2 -200% | HEK293 MPD ctr 2-2 90% | TRPC4/MOR mod -46% | TRPC4 ctr inh 2 86% | TRPC6 inh conf 86% | TRPC6 act conf inactive
Cc1ccc(/C=N\NC(=O)/C(=C\Nc2nccc(C)n2)NC(=O)c2ccccc2)cc1	none
